Assay results: ChEMBL document CHEMBL1142735, “Discovery of a new series of centrally active tricyclic isoxazoles combining serotonin (5-HT) reuptake inhibition with alpha2-adrenoceptor blocking activity” (J Med Chem, 2005)

Assays:
[1] = tested on: Rattus norvegicus; test: Effective dose for PCA-induced 5-HT depletion was determined by subcutaneous administration; format: functional; details: sc
How it was run: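 Male Wiga Wistar rats (200 g, n=6 per condition) dosed sc or po (10 mL/kg). At 4 h, frontal cortex removed and extracted with perchloric acid/metabisulfite; 5-HT measured by HPLC-electrochemical detection against a standard curve with dihydroxybenzylamine internal standard. Effect scaled between pCA+vehicle and vehicle+vehicle controls; ED50 from sigmoidal fit.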

[2] = target: Histamine H1 receptor (Homo sapiens, UniProt P35367); test: Inhibition of [3H]pyrilamine binding to Histamine H1 receptor
Chain of Histamine H1 receptor (P35367 whole entry): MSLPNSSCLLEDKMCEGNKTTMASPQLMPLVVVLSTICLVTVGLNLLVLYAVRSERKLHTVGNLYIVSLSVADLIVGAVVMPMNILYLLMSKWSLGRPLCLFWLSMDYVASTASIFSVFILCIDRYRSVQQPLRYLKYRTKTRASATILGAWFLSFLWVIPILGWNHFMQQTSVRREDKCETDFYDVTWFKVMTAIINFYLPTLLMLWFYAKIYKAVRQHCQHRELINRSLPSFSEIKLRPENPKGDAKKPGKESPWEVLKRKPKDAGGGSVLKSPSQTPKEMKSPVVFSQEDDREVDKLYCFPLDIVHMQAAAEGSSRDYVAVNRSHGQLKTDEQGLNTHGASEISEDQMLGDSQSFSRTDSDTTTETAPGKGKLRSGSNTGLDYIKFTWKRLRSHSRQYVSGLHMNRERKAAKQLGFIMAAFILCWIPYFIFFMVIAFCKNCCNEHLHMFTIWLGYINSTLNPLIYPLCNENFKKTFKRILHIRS
How it was run: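 Radioligand competition on membranes from a cell line transfected with the human target, incubated under optimized conditions. Stopped by rapid filtration. Ki by Cheng-Prusoff.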

[3] = target: T1, 5-hydroxytryptamine receptor 2C (Homo sapiens, UniProt P28335); test: Inhibition of [3H]- mesulergine binding to 5-hydroxytryptamine 2C receptor
T1 sequence (P28335 whole entry): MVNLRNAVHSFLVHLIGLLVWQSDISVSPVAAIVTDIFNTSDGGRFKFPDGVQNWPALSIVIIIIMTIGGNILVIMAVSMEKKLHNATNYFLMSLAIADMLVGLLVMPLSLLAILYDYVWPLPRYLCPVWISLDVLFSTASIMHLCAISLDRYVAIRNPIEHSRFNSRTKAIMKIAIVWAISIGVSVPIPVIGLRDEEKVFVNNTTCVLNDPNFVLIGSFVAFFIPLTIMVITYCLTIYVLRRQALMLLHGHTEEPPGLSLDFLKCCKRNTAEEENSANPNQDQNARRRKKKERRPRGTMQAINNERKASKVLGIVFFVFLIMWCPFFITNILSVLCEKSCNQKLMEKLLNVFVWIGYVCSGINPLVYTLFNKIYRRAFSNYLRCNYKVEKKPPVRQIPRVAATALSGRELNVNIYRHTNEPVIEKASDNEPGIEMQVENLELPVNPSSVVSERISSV
How it was run: (§1)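 Radioligand competition binding on membranes from cell lines carrying the human target, incubated with the labelled ligand under optimized conditions. Separation by filtration, except α1A and D3, which used scintillation proximity assay.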

[4] = target: T2, Sodium-dependent serotonin transporter (Homo sapiens, UniProt P31645); test: Inhibition of [3H]- paroxetine binding to 5-HTT receptor, serotonin transporter
T2 sequence (P31645 whole entry): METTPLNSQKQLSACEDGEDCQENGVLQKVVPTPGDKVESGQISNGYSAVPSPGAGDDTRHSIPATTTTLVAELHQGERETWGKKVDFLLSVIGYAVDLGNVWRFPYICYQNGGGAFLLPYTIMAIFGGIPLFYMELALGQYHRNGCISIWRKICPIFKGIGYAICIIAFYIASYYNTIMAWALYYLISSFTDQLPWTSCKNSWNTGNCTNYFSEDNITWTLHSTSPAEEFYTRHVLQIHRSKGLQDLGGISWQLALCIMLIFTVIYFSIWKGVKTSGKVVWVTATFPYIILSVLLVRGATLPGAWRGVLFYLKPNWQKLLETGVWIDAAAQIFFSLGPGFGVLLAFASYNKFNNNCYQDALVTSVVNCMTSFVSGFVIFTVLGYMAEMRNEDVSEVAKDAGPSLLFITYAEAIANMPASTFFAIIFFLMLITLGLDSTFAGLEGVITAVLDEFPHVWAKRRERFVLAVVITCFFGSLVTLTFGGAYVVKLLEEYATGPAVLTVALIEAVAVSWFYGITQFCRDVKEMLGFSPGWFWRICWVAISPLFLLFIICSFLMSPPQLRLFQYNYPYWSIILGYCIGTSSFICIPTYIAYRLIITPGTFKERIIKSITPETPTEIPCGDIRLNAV
How it was run: (§2)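 Human platelet membranes (50 µg protein) in 50 mM Tris-HCl pH 7.4 with 120 mM NaCl and 5 mM KCl. Competition against [3H]paroxetine (0.5 nM), 60 min at 25 °C. Nonspecific binding defined with imipramine (1 µM). Filtration over 0.1% PEI-presoaked GF/B, washed with incubation buffer. Sigmoidal fit of specific binding; Ki via Cheng-Prusoff.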

[5] = target: T3, 5-hydroxytryptamine receptor 1A (Homo sapiens, UniProt P08908); test: Inhibition of [3H]8-OH-DPAT binding to 5-hydroxytryptamine 1A receptor; how it was run: as §1
T3 sequence (P08908 whole entry): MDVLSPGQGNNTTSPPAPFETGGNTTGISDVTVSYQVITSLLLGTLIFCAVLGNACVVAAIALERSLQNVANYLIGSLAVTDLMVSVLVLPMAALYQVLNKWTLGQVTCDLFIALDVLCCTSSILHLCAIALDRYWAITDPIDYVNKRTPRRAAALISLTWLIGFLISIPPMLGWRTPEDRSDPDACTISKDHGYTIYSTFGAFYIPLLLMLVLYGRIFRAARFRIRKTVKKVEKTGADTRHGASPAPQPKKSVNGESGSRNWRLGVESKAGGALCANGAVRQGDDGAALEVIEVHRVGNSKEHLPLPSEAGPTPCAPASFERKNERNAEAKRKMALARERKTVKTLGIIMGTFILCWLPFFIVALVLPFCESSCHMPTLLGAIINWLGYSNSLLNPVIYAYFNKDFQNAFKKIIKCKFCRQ

[6] = target: 5-hydroxytryptamine receptor 2A (Homo sapiens, UniProt P28223); test: Inhibition of [125I]- R91150 binding to 5-hydroxytryptamine 2A receptor; how it was run: as §1
Chain of 5-hydroxytryptamine receptor 2A (P28223 whole entry): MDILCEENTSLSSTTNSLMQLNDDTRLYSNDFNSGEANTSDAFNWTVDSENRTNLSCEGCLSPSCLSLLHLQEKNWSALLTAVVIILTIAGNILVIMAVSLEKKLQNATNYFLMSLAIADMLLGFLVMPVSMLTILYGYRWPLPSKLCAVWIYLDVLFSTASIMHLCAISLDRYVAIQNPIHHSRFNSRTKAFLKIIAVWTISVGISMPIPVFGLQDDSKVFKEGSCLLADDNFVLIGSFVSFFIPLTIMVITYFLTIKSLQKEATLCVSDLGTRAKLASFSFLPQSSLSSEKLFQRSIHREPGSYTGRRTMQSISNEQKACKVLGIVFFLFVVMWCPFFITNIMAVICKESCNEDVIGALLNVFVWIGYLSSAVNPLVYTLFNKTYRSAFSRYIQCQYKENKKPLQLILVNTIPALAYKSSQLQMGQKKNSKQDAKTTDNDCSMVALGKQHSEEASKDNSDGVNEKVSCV

[7] = tested on: Rattus norvegicus; test: Effective dose for reversal of medetomidine-Induced loss of righting was determined by oral administration; format: functional
How it was run: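 Oral pretreatment of overnight-fasted male Wistar rats (200-250 g), then medetomidine 0.10 mg/kg iv (reversal means no loss of righting) or pCA 5 mg/kg sc (excitation scored 0-3 over 15 min from 45 min after pCA; inhibition means score <2). Doses taken from a geometric series.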

[8] = target: T2, Sodium-dependent serotonin transporter; test: Binding affinity for serotonin transporter; format: functional, Rattus norvegicus; how it was run: as §2
[9] = target: T4, Alpha-2C adrenergic receptor (Homo sapiens, UniProt P18825); test: Binding affinity for alpha-2C-adrenergic receptor
T4 sequence (P18825 whole entry): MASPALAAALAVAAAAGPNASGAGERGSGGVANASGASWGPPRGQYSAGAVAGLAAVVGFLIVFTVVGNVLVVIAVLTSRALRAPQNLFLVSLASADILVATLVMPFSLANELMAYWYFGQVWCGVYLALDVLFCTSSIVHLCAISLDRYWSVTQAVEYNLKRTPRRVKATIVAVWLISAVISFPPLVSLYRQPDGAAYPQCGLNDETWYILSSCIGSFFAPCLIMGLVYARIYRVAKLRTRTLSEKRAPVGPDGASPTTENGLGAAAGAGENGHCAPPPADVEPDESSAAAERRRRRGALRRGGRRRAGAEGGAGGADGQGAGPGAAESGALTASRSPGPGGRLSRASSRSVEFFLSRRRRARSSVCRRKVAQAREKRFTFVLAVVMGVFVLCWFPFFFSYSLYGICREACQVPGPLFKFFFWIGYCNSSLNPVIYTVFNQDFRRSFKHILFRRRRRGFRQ
How it was run: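 Human alpha2C receptor stably expressed in CHO cell membranes (5-10 µg protein) in 25 mM glycylglycine, pH 7.6. Competition against [3H]rauwolscine (1 nM), 30 min at 25 °C. Nonspecific binding defined with spiroxatrine (1 µM). Rapid filtration over GF/B, washed with ice-cold 50 mM Tris-HCl pH 8.0, scintillation counting. Sigmoidal curves fitted; Ki by Cheng-Prusoff.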

[10] = tested on: Rattus norvegicus; test: Effective dose for antagonism ofpCA-Induced excitation was determined by subcutaneous administration; format: functional; details: sc
How it was run: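 Male Wistar rats (200-250 g), fasted overnight, given test compound or solvent sc before challenge. Loss of righting induced by medetomidine 0.10 mg/kg iv; reversal means no loss of righting. Excitation induced by pCA 5 mg/10 mL/kg sc and scored 0-3 over 15 min starting 45 min after pCA; inhibition means score <2.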

Ki [2] [nM] | Ki [3] [nM] | Ki [4] [nM] | Ki [5] [nM] | Ki [6] [nM] | Ki [8] [nM] | Ki [9] [nM] | Compound | ED50 [1] [mg/kg] | ED50 [7] [mg/kg] | ED50 [10] [mg/kg]
> 1000 | > 1000 | 1.2 | > 1000 | > 1000 |  |  | COc1cc2c(cc1OC)C1=NO[C@@H](CN3CCN(C/C=C/c4ccccc4)CC3)[C@@H]1CO2 | 0.17 | 1.3 | 
> 1000 | > 1000 |  | > 1000 | > 1000 | 10 | 0.6 | COc1cc2c(cc1OC)C1=NO[C@@H](CN3CCN(C/C=C(\C)c4ccccc4)CC3)[C@@H]1CO2 | 0.24 |  | 
113 | > 1000 |  | 475 | > 1000 |  |  | COc1cc2c(cc1OC)C1=NO[C@@H](CN3CCN(C/C(C)=C/c4ccccc4)CC3)[C@@H]1CO2 | 0.33 | 0.63 | 
460 | > 1000 | 1.7 | > 1000 | > 1000 | 1.7 | 3.1 | COc1cc2c(cc1OC)C1=NO[C@@H](CN3CCN(Cc4ccc5ccccc5c4)CC3)[C@@H]1CO2 | 0.25 |  | 0.08
